Screening data as filed in PubChem BioAssay.
Sampled rows, rich in hits. Any-hit rate of the full collection: about 1.2%.
ARNT TACC3 PPI = disruptors of ARNT/TACC3 protein interaction, primary screen, biochemical, AlphaScreen, single concentration; Transforming acidic coiled-coil-containing protein 3 (Homo sapiens), Q9Y6A5; AlphaScreen His-ARNT PAS-B/GST-TACC3 binding, luminescence; TACC3 fragment carries E629A point mutation; inhibition, % at 9.99 µM; 390,000 tested, 0.66% active; AID 623870, 2012;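 active = mean inhibition of replicates at least 50% and at least half of replicates each reaching 50%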
CAL PDZ FP-1 = CAL PDZ peptide-binding inhibitors, primary screen, biochemical, fluorescence polarization, Cer-tagged CAL PDZ, HTS; Golgi-associated PDZ and coiled-coil motif-containing protein (Homo sapiens), Q9HD26; purified CAL PDZ, TMR-peptide fluorescence polarization, 1 h; inhibition, % at 20 µM; 330,000 tested, 0.02% active; AID 504414, 2011;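 active = highest replicate inhibition of at least 40%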
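material = purified tagged CAL PDZ domain construct (CerCALP) | compound dosing = 20 µM, one dose | times = 1 h at RT | measured by = fluorescence polarization from S- and P-plane intensities, G-factor corrected | read-out = inhibition from polarization loss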
CAL PDZ FP-2 = untagged CAL PDZ binding inhibitors, primary screen, biochemical, fluorescence polarization, HTS; purified CAL PDZ, TMR-peptide fluorescence polarization, 1 h; inhibition, % at 24.9 µM; 300,000 tested, 0.92% active;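 active = mean inhibition of at least 30% with at least half of replicates also reaching 30%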
Of the large screens only hits and unclear results are named; the others gave an inactive call; ! = not active in a repeat.

Cc1[nH]c(=O)[nH]c(=O)c1/C=N/NC(=O)[C@@H](NC(=O)OC(C)(C)C)C(C)C	ARNT TACC3 PPI 47
CCC(CO)Oc1cc(NCc2ccccc2)c2ncn(C(C)C)c2c1 (stereo not given)	ARNT TACC3 PPI 41!
Nc1c(C(=O)Nc2ccccc2)nnn1-c1ccc2c(c1)OCCO2	CAL PDZ FP-2 80
CO[C@H]1CN(C)C(=O)c2cc(NC(=O)C3CCC3)ccc2OC[C@H](C)N(C)C[C@@H]1C	none (no result: CAL PDZ FP-1, CAL PDZ FP-2)
CN(C)CCCNC(=O)[C@H]1[C@H](CO)[C@H]2Cn3c(cccc3=O)[C@@H]1N2CC1CC1	none (no result: CAL PDZ FP-1, CAL PDZ FP-2)
Cc1c(C)c2c(OCC(=O)N3CCC(O)CC3)cc3c(c2oc1=O)CCC(C)(C)O3	none
COc1ccc2ccccc2c1/C=N/N1C(=O)CSC1=S	none
COc1ccc(NC(=O)N(C)C[C@H]2OCCCC[C@H](C)Oc3ccc(NS(=O)(=O)c4ccccc4)cc3C(=O)N([C@@H](C)CO)C[C@@H]2C)cc1	none (no result: CAL PDZ FP-1, CAL PDZ FP-2)
COc1ccc(C(=O)C2CCN(C(=O)c3ccc(OC)cc3)CC2)cc1	CAL PDZ FP-2 74
Cc1ccc(C(=O)N/C(=C\c2ccc(-c3ccccc3[N+](=O)[O-])o2)C(=O)NCCCN(C)C)cc1	none (no result: ARNT TACC3 PPI)
COc1cc(/C=N/Nc2ccc(Cl)c(C(=O)O)c2)ccc1OC(=O)c1ccc(F)cc1	none
C[C@@H]1CN([C@@H](C)CO)C(=O)c2cc(NS(=O)(=O)c3ccccc3)ccc2O[C@@H]1CN(C)Cc1ccc2c(c1)OCO2	none (no result: CAL PDZ FP-1, CAL PDZ FP-2)
COc1ccc(C(=O)CSc2nnc(CNC(=O)c3ccc(OC)c(OC)c3)n2C)cc1	none
C[C@@H]1CN([C@@H](C)CO)C(=O)c2cccc(NC(=O)Nc3ccc(C(F)(F)F)cc3)c2O[C@H]1CN(C)C(=O)Nc1ccc(F)cc1	none (no result: CAL PDZ FP-1, CAL PDZ FP-2)
Cc1cc(C)c(S(=O)(=O)NCC2CCC(C(=O)NCCCN3CCOCC3)CC2)c(C)c1 (stereo not given)	none
Cc1ccccc1NC(=S)N(Cc1ccco1)C(C)c1cccs1 (stereo not given)	CAL PDZ FP-2 47
O=C(O)CN1CCNCCN(CC(=O)O)CCNCC1	none
COc1ccc(OC)c(NC(=O)C(C)N2c3cccc4cccc(c34)S2(=O)=O)c1 (stereo not given)	CAL PDZ FP-2 73
COc1ccc(S(=O)(=O)Nc2ccc3c(c2)C(=O)N([C@@H](C)CO)C[C@H](C)[C@H](CN(C)S(=O)(=O)c2c(C)noc2C)O3)cc1	none (no result: CAL PDZ FP-1, CAL PDZ FP-2)
CCCN1CCCc2cc(CN)ccc21	ARNT TACC3 PPI 32
O=Cc1ccc2ccc3cccnc3c2n1	ARNT TACC3 PPI 67, CAL PDZ FP-2 55
Cc1cccc(NS(=O)(=O)c2ccc(C(=O)NCC3(N4CCCCC4)CCCCC3)cc2)c1C	none
CC(=O)N(C)C[C@H]1Oc2cc(-c3cncnc3)ccc2S(=O)(=O)N([C@H](C)CO)C[C@H]1C	none (no result: CAL PDZ FP-1, CAL PDZ FP-2)
CSc1ccc(/C=C(/NC(=O)c2ccco2)C(=O)N2CCCCCC2)cc1	none
Cc1nc2c(=O)[nH]c(=S)[nH]c2[nH]c1=O	ARNT TACC3 PPI 35
CC(C)(C)c1ccc(/C=N/Nc2nncn2N)cc1	none
c1cc2c(cc1-n1cnnn1)OCO2	none
CN1CCN(C2=C(Cl)C(=O)c3ccccc3C2=O)CC1	none
C/C(=N\NC(=O)c1cc2ccccc2cc1O)c1ccccn1	ARNT TACC3 PPI 69.2
COc1ccc(C(=O)N2CCC(C(=O)Nc3ccccc3OC)CC2)cc1	none
Cc1c(C)c2c(OCC(=O)N3CCC[C@H]3C(=O)O)cc3c(c2oc1=O)CCC(C)(C)O3	ARNT TACC3 PPI 128
O=C(c1ccccn1)N1C[C@H]2[C@@H](c3ccccc31)[C@@H](CO)N2C(=O)C1CC1	none (no result: CAL PDZ FP-1, CAL PDZ FP-2)
CCOC(=O)CSc1nnc(CNC(=O)c2cccc(C)c2)n1-c1ccccc1OC	none (no result: CAL PDZ FP-1)
C/C(=N\O)C1CC(CC(=O)O)C1(C)C (stereo not given)	CAL PDZ FP-2 42.8
O=C(NC1CCCCC1)C12CC3CC(C1)CC(n1cncn1)(C3)C2	none
COC(=O)c1ccc(CN2CCCC(CNC(=O)Cc3ccc(OC)cc3)C2)cc1 (stereo not given)	none
COc1ccccc1S(=O)(=O)Nc1ccc2c(c1)OC[C@H](C)NC[C@H](C)[C@H](OC)CN(C)C2=O	none (no result: CAL PDZ FP-1, CAL PDZ FP-2)
CCCN1C[C@@H](C)[C@@H](OC)CN(C)C(=O)c2ccc(NC(=O)c3cnccn3)cc2OC[C@H]1C	none (no result: CAL PDZ FP-1, CAL PDZ FP-2)
CC(C)NC(=O)N(C)C[C@H]1Oc2ncc(C#Cc3ccccc3F)cc2C(=O)N([C@@H](C)CO)C[C@H]1C	none (no result: CAL PDZ FP-1, CAL PDZ FP-2)
C[C@@H]1CCCCO[C@H](CN(C)S(=O)(=O)c2ccc(Cl)cc2)[C@H](C)CN([C@@H](C)CO)C(=O)c2cc(NC(=O)Nc3ccc4c(c3)OCO4)ccc2O1	none (no result: CAL PDZ FP-1, CAL PDZ FP-2)
COc1ccc(-c2cc(C(F)(F)F)nc(SCC(=O)N3CCOCC3)n2)cc1OC	none (no result: CAL PDZ FP-2)
CCc1ccc(CN(C)C(C)C(=O)NCc2ccccc2)cc1 (stereo not given)	CAL PDZ FP-2 51 (no result: CAL PDZ FP-1)
O=C(C[C@@H]1CC[C@@H]2[C@H](COC[C@H](O)CN2C(=O)Nc2ccc(F)cc2)O1)NCCc1ccccc1	none (no result: CAL PDZ FP-1, CAL PDZ FP-2)
Oc1[nH]c2ccccc2c1N=Nc1nncc2ccccc12	CAL PDZ FP-2 52
COc1ccc(N2C(=O)CCC(C(=O)N3CCC(C(N)=O)CC3)C2c2ccc(F)cc2)cc1 (stereo not given)	none
CCOC(=O)c1ccc(NC(=O)C(=O)NCc2ccccn2)cc1	none (no result: ARNT TACC3 PPI)
Cc1nc2[nH]c(=S)[nH]c(=O)c2nc1C	none
N=C1SCC(=O)N1c1ncc(Cc2cccc(Cl)c2)s1	none
COc1ccc(C2N(c3cc(C)on3)C(=O)C3CCCN32)cc1OC (stereo not given)	CAL PDZ FP-2 51
CCN(CC(=O)Nc1c(F)cccc1F)C(=O)Cn1[nH]c(=O)c2ccccc2c1=O	CAL PDZ FP-2 77.8
C[C@@H]1CN([C@H](C)CO)C(=O)c2cc(NC(=O)Nc3ccc4c(c3)OCO4)ccc2O[C@@H](C)CCCCO[C@@H]1CN(C)C(=O)Cc1ccccc1	none (no result: CAL PDZ FP-1, CAL PDZ FP-2)
O=C(O)C(NC(=O)C1CCCN1C(=O)OCc1ccccc1)c1ccccc1 (stereo not given)	none
COc1ccc(/C=N/NC(=O)c2cc[n+]([O-])cc2)cc1	none (no result: CAL PDZ FP-2)
O=C(c1ccco1)[C@@H]1[C@@H]2C(=O)N(c3ccc(Br)cc3)C(=O)[C@@H]2C2c3ccccc3C=CN21 (stereo not given in full)	none
COC(=O)C[C@@H]1C=C[C@H](NC(=O)c2ccccc2)[C@H](CO)O1	none (no result: CAL PDZ FP-1, CAL PDZ FP-2)
CCc1ccc(NC(=S)NCc2ccccc2)cc1	CAL PDZ FP-2 49
COC(=O)c1c(NC(=O)CN(C)CC(=O)Nc2ccc(C)cc2)sc2c1CCC(C)C2 (stereo not given)	CAL PDZ FP-2 68.6
CN(C)c1ccc2c(c1)[C@H]1C[C@H](CC(=O)NCc3ccc4c(c3)OCO4)O[C@@H](CO)[C@H]1O2	none (no result: CAL PDZ FP-1, CAL PDZ FP-2)
O=C(c1ccc(OC2CCN(C/C=C/c3ccccc3)CC2)cc1)N1CCCCC1	CAL PDZ FP-2 37
O=C(CCl)Nc1cccc(S(=O)(=O)NC2=NCCCCC2)c1	none (no result: CAL PDZ FP-2)
Oc1ccccc1-c1cc(-c2ccccc2)n[nH]1	none
